In ChEMBL document CHEMBL4828745, “Discovery and Structure-Activity Relationships of Quinazolinone-2-carboxamide Derivatives as Novel Orally Efficacious Antimalarials” (J Med Chem, 2021):

Assays:
[1] = Intrinsic clearance in rat liver microsomes at […] by LC-MS/MS analysis; type: ADME, Microsome
In short: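 Liver microsomes (human, mouse or rat) at 0.4 mg/mL protein, 37 °C, with an NADPH-regenerating system. Compound at 0.25 or 0.5 μM. Acetonitrile/diazepam quench, LC-MS quantitation. CLint from the first-order degradation rate constant.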

[2] = Apparent permeability of the compound from apical to basolateral side in human Caco-2 cells at 20 uM measured after 120 mins by LC-MS analysis; type: ADME, cell-based
In short: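 Caco-2 monolayers, apical-to-basolateral direction, in pH 7.4 HBSS with 20 mM HEPES on both sides. Donor at nominal 20 μM, 0.1% DMSO final. Flux followed over 120 min. Quantified by LC-MS with mass balance to derive Papp.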

[3] = Kinetic solubility of the compound in pH 6.5 phosphate buffer by nephelometry; type: physicochemical; conditions: read-out: Kinetic_solubility
In short: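 DMSO stock spiked into pH 6.5 phosphate buffer (1% DMSO final). After 30 min, solubility range estimated by nephelometry.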

[4] = Intrinsic clearance in human hepatocytes measured per 10^6 cells at 0.25 uM by LC-MS analysis; type: ADME, cell-based, Hepatocyte; conditions: read-out: CLH
In short: (§1)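 Compound at 0.25 μM incubated with cryopreserved human or rat hepatocytes (1×10^6 cells/mL) in Krebs–Henseleit buffer at 37 °C. Quenched with acetonitrile containing diazepam. LC-MS quantitation. CLint from the first-order degradation rate constant.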

[5] = Intrinsic clearance in rat hepatocytes measured per 10^6 cells at 0.25 uM by LC-MS analysis; type: ADME, cell-based, Hepatocyte; conditions: read-out: CLH; in short: as §1
[6] = molecular target: T1, CYP1A2 (Homo sapiens, UniProt P05177); test: Inhibition of CYP1A2 (unknown origin) at 10 uM by UPLC-MS analysis relative to control; type: ADME
T1 sequence (P05177 whole entry): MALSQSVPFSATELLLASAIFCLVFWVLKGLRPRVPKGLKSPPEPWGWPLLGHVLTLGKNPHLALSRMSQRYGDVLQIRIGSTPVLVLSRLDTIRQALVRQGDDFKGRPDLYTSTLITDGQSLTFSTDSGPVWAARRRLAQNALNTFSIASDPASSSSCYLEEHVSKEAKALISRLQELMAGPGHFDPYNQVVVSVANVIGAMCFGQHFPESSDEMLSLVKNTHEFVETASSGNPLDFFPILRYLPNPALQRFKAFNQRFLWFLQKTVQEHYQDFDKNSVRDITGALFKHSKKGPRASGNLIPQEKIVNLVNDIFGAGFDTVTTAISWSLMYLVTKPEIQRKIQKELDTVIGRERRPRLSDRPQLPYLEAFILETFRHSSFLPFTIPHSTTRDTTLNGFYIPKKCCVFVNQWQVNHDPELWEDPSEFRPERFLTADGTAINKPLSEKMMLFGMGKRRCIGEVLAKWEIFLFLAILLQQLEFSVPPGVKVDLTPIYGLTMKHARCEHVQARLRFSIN
In short: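 Human liver microsomes, using a substrate-specific metabolite approach. Test compound at 1 and 10 μM. Reference inhibitors: furafylline (1A2), sulfaphenazole (2C9), quinidine (2D6), ketoconazole (3A4). Specific metabolites quantified by UPLC-MS. Percent inhibition relative to incubation without inhibitor.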

[7] = molecular target: Voltage-gated inwardly rectifying potassium channel KCNH2 (Homo sapiens, UniProt Q12809); test: Inhibition of human ERG by QPatch automated patch clamp system
Voltage-gated inwardly rectifying potassium channel KCNH2, sequence (Q12809 whole entry): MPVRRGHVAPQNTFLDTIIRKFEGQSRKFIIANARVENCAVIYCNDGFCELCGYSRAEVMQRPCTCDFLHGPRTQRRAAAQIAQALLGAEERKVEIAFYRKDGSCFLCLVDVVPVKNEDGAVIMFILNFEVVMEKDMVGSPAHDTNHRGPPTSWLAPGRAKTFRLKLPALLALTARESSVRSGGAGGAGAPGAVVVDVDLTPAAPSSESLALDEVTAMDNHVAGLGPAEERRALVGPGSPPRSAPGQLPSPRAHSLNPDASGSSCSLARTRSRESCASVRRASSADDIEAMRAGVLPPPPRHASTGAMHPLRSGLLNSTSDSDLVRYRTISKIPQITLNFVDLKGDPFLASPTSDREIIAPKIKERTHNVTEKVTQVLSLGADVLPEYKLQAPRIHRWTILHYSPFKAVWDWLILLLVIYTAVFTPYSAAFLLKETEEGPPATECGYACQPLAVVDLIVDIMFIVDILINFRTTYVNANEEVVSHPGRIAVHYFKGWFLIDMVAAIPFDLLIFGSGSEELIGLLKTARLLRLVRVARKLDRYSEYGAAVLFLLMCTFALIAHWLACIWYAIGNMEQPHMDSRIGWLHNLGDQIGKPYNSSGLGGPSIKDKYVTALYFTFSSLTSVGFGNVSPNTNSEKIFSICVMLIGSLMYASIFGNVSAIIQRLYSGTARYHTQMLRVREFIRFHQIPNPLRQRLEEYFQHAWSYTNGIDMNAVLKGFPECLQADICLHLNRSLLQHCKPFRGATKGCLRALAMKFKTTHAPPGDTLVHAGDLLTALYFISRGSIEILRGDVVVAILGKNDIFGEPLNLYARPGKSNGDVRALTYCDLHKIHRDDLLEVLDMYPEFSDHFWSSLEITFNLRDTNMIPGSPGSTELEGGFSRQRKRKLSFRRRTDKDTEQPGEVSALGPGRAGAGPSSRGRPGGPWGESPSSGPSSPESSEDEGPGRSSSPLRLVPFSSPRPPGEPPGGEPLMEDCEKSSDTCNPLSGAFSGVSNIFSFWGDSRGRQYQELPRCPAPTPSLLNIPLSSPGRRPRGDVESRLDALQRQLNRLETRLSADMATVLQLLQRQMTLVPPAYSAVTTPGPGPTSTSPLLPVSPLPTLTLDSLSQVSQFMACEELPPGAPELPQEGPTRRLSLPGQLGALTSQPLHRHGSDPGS
In short: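 hERG current recorded on a QPatch automated patch clamp at four concentrations in 0.5-log steps.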

[8] = system: Plasmodium falciparum; test: Antiplasmodial activity against asexual blood stage Plasmodium falciparum 3D7 (MR4) infected in erythrocytes assessed as parasite clearance time for 99.9% organism; type: functional
In short: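 Samples taken every 24 h and washed free of drug. Viable parasites counted by limiting dilution: 3-fold serial dilutions, four independent series, growth scored at 21 days and confirmed at 28 days.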

[9] = system: Plasmodium falciparum; test: Antimalarial activity against Plasmodium falciparum 3D70087/N9 infected in humanized NODscidlL2Rgamma null mouse model assessed as reduction in parasitemia at 50 mg/kg, po for 4 consecutive days measured after 7 days of post infection relative to control; type: functional; conditions: 3D70087/N9, po, 96 h, time 4 day
In short: (§2)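 P. falciparum humanized SCID mouse model. Monosodium tetrahydrate salt given orally at 50 or 100 mg/kg on 4 consecutive days, n = 2 mice per group. Parasitemia read at day 7 post infection versus untreated controls.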

[10] = system: Plasmodium falciparum; test: Antimalarial activity against Plasmodium falciparum 3D70087/N9 infected in humanized NODscidlL2Rgamma null mouse model assessed as reduction in parasitemia at 100 mg/kg, po for 4 consecutive days measured after 7 days of post infection relative to control; type: functional; conditions: 3D70087/N9, po, 96 h, time 4 day; in short: as §2

## CCc1cccc(CNC(=O)c2nc3cccc(COCc4ccc(C(=O)O)cc4)c3c(=O)[nH]2)c1
[1]
  CLH: 36 uL/ml.millig
[2]
  Papp A→B at 2 h, 20 µM: 35 ×10⁻⁶ cm/s
[3]
  solubility kinetic: < 1.6 µg/mL
[4]
  hepatocyte CLint at 0.25 µM: 15 µL/min/1e6 cells
[5]
  hepatocyte CLint at 0.25 µM: 6 µL/min/1e6 cells
[6]
  inhibition at 10 µM: < 10%
[7]
  IC50: > 30 µM
[8]
  Time: 32 h
[9]
  inhibition in vivo at 50 mg/kg: 65%
[10]
  inhibition in vivo at 100 mg/kg: 89%
